Results: PubChem BioAssay
A number with no mark means an inactive call. Inconclusive results are not listed. The source made the active and inactive calls.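 How the source made its calls, unless noted: active means viability at or below 27.92% in each of two runs, the all-compound median minus 4 SD; inconclusive means no clear call, values can overlap the other calls; inactive means the rest.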

Tests used:
[1] = S. cerevisiae growth inhibition in permissive medium (OD615), pilot counter-assay for S. cerevisiae lifespan shortening project, permissive growth control (AID 705;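 active means growth inhibition above 25% in both replicates, a cutoff set 3 SD above the mean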); conditions: OD615, 24 h, at 10 µM, hits give high values
In short: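 System – S. cerevisiae with engineered DeaD lifespan system · Buffer or medium – SC raffinose/galactose permissive medium · Schedule – cells pre-grown 4 h, then 24 h compound exposure, 30 °C humidified · Technique – culture turbidity as optical density at 615 nm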

[2] = S. cerevisiae growth inhibition in restrictive medium, OD615, pilot screen, restrictive growth control, yeast lifespan reduction project (AID 706;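 active means growth inhibition above a set limit, 3 SD over mean compound inhibition, in both replicates, cut at about 43% in these data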;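 further: modified DeaD lifespan yeast strain shifted to restrictive glucose medium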); conditions: OD615, 48 h, at 10 µM, hits give high values
In short: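 Material: engineered S. cerevisiae DeaD strain / Medium: glucose-based CSMM-D restrictive medium / Compound: single dose of 10 µM compound final, 0.25% DMSO / Timing: 4 h pre-incubation, 48 h exposure at 30 °C / Technique: OD615 absorbance reading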

[3] = doxorubicin toxicity protection in MRP-1 cells – H69AR cells, CellTiter-Glo, duplicate, MRP-1 activator project, pilot screen (AID 807;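 active means viability increase at or above a cutoff of the median across tested compounds plus 3 SD, cut at about 8.5% in these data, passing the limit was not always enough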;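 further: compound pretreatment 18-22 h then 72 h combined with doxorubicin; 0% = doxorubicin alone and 100% = vehicle without doxorubicin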); conditions: H69AR viability with doxorubicin, CellTiter-Glo luminescence; at 10 µM; hits give high values
[4] = viability of PTEN-null HCT116 cells – cell-based, HCT116 clonal line, CellTiter-Glo, pilot screen (AID 824); conditions: HCT116 PTEN-deleted viability, 60 h, at 10 µM, hits give low values;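 further: 0% = 20 µM Hyamine control and 100% = vehicle cell control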
[5] = RAM pathway blockade in budding yeast – dse1pr::URA3 reporter, 5-FOA selection, pilot screen (AID 869;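 active means inhibition over a set limit, the all-compound mean plus 3 SD, in both replicate runs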;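 further: 0% = DMSO wells with no growth and 100% = 10 µM 1-NA-PP1 with full growth; RAM network block rescues cells from 5-FOA so hits raise OD615 growth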); conditions: S. cerevisiae dse1pr::URA3 5-FOA growth, OD615, 2 d; at 10 µM; hits give high values; strain carries analog-sensitive mutant Cbk1 kinase
[6] = RAM signaling pathway blockade in yeast – S. cerevisiae, Pdr1DBD-CYC8 efflux-inhibited sensitized strain, primary screen (AID 1298;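 active means RAM network inhibition above 8.4% in each of two replicates, 3 SD over the compound average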;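 further: 0% = DMSO untreated cells without growth and 100% = 10 µM 1-NA-PP1 full growth; higher means more yeast growth rescued from 5-FOA killing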); conditions: S. cerevisiae cbk1-as DSE1-URA3 strain, 5-FOA growth OD615, 2 d; at 50 µM; hits give high values

Compound | growth inhibition [1] [%] | growth inhibition [2] [%] | viability increase [3] [%] | viability [4] | inhibition [5] [%] | RAM network inhibition [6] [%]
Cc1ccc(S(=O)(=O)c2nc(-c3ccc(F)cc3)oc2SCC(=O)NCC2CCCO2)cc1 (stereo not drawn) | 8.03 | -4.51 | -7.96 | 15.3% (active) | 0.69 | 10.9
COc1ccc(NC2CS(=O)(=O)CC2NCc2ccco2)cc1 (stereo not drawn) | 3.62 | -15.4 | -4.04 | 96.2% | 1.94 | 4.2
O=C(CN1C(=O)c2ccccc2S1(=O)=O)N1CCN(c2ccccc2F)CC1 | 0.11 | 5.53 | -3.37 | 101% | 2.07 | 2.92
Cc1ccc(C(=O)COC(=O)c2ccc(Br)o2)cc1C | -5.44 | -2.75 | 1.02 | 100% | 2.77 | 1.29
Cc1c(C(=O)NCc2ccccn2)oc2ccc(S(=O)(=O)N3CCOCC3)cc12 | -0.375 | -7.32 | -3.28 | 94.4% | 1.13 | 0.56
O=C(CN(C1CCCCC1)S(=O)(=O)c1ccccc1)N1CCCC1 | -9.43 | -3.8 | -2.08 | 100% | 0.885 | 2.77
Cc1cc(C(=O)N2CCN(c3ccccn3)CC2)c(C)o1 | 9.65 | -7.73 | -5.92 | 96.3% | 0.945 | 4.2
O=C(CSc1nc2c(c(=O)n1-c1ccc(Br)cc1)SCC2)NCc1ccco1 | -0.48 | -1.07 | -3.54 | 77.4% | 0.41 | 5.24
CN(CCNC(=O)c1cc2c(=O)n(C)c3ccccc3c2n1C)Cc1ccccc1 | -12 | -7.87 | -8.65 | 41.1% | 1.83 | -0.47
Cc1c(C(=O)NCC2CCCO2)oc2ccc(S(=O)(=O)N3CCCC3)cc12 (stereo not drawn) | -6.79 | -3.9 | -2.38 | 91.6% | 2 | 1.44
CCOC(=O)C1CCN(S(=O)(=O)c2cc(Br)cc3c2N(C(=O)C2CC2)CC3)CC1 | -12.9 | -13.7 | -1.73 | 96.5% | 1.68 | 1.38
CCOC(=O)N1CCN(S(=O)(=O)c2cc(Br)cc3c2N(C(=O)C2CC2)CC3)CC1 | -3.63 | 7.68 | -1.65 | 99.5% | 0.715 | 5.87
CCn1cc(C(=O)NCCCN2CC(C)CC(C)C2)c2cc(OC)c(OC)cc2c1=O (stereo not drawn) | -15.8 | -7.97 | -2.98 | 97.5% | 1.03 | 3.13
COc1cc(NC(=O)COc2ccc(-n3cnnn3)cc2)c(OC)cc1Cl | -3.27 | -5.83 | -5.31 | 46.9% | 2.55 | 2.93
CCN(CC)CCN1C(=O)C(=O)/C(=C(/O)c2ccc(C)cc2)C1c1ccncc1 (stereo not drawn) | 2.04 | -2.02 | 0.64 | 97.9% | 0.635 | 5.38
COc1ccc(OC(C)C(=O)Nc2cccc(OC)c2)cc1 (stereo not drawn) | -4.58 | -2.9 | -4.64 | 97.9% | 0.625 | -0.52
Cc1c(C(=O)NCc2ccc3c(c2)OCO3)oc2ccc(S(=O)(=O)N3CCCC3)cc12 | -2.78 | -4.95 | -0.63 | 66.1% | 1.78 | 4.67
COC(=O)C(C)Sc1nnc(-c2ccncc2)o1 (stereo not drawn) | -6.28 | -8.81 | -0.71 | 99.4% | 1.64 | 0.1
COCCCNC(=O)c1cn(C)c(=O)c2cc(OC)c(OC)cc12 | -8.69 | -8.96 | -2.69 | 103% | 1.8 | 0.56

Compound | growth inhibition [1] [%] | growth inhibition [2] [%] | viability increase [3] [%] | viability [4] | inhibition [5] [%] | RAM network inhibition [6] [%]
CCCCNc1ncnc2c1cnn2-c1ccccc1 | -4.09 | -11.2 | -6.48 | 32.4% | 1.83 | -0.15
CCOC(=O)N1CCN(C(=O)CN(c2cccc(C(F)(F)F)c2)S(C)(=O)=O)CC1 | -9.57 | -1.87 | -4.09 | 88.9% | 0.905 | 4.83
COc1ccc(C2CC(=O)C(C=NCCO)=C(O)C2)cc1OC (stereo not drawn) | -5.79 | 4.22 | 1.21 | 105% | -0.07 | -0.41
CS(=O)(=O)N(CC(=O)N1CCN(c2ccccc2F)CC1)c1cc(C(F)(F)F)ccc1Cl | 1.93 | 0.015 | 0.43 | 88.3% | -0.485 | 0.87
O=C1c2ccccc2C(=O)N1CSc1nnnn1-c1ccccc1 | -1.45 | 31.4 | -2.14 | 104% | 2.01 | 6.61
CCOC(=O)C1CCN(C(=O)c2cn(C)c(=O)c3cc(OC)c(OC)cc23)CC1 | -3.38 | -10.2 | -4.21 | 98% | 1 | 3.95
Cc1c(C(=O)NCc2ccccc2)oc2ccc(S(=O)(=O)N3CCC4(CC3)OCCO4)cc12 | 5.31 | 2.71 | -4.5 | 66.5% | 3.6 | 2.96
O=C1C(=O)N(CCCn2ccnc2)C(c2cccnc2)/C1=C(/O)c1ccc(Br)cc1 (stereo not drawn) | -7.97 | 7.01 | -0.15 | 104% | 1.9 | 4
COc1ccc(C2C(C(=O)c3cccs3)=C(O)C(=O)N2c2nncs2)cc1 (stereo not drawn) | -15.5 | -14.4 | -1.95 | 102% | 0.41 | 2.46
COc1cc(C(=O)N2CCN(c3cccc(C)c3C)CC2)cc(OC)c1OC | 0.72 | 9.77 | -5.32 | 20.1% (active) | -0.125 | 10.1
CCOC(=O)c1c(O)c2c(n(Cc3ccco3)c1=O)CCCC2 | -8.59 | 4.38 | -0.86 | 102% | -0.075 | -1.18
COCCNC(=O)NC1(C(F)(F)F)Oc2ccc(Cl)cc2O1 (stereo not drawn) | -0.985 | -0.285 | -4.63 | 41.9% | 0.43 | 5.07
Cc1noc(C)c1C(=O)NCCCc1ccccc1 | -4.23 | -7.88 | -1.07 | 103% | 0.62 | 0.21
O=C(CN1CCCCC1)Nc1ccc(F)c(Cl)c1 | 5.67 | 4.63 | -2.13 | 98.4% | 1.7 | -0.11
COCCNC(=O)C1c2ccccc2C(=O)N(CCOC)C1c1ccc(F)cc1 (stereo not drawn) | -6.02 | 3.31 | -2.15 | 101% | 1.29 | 0.46
COC(=O)c1c(C)oc2cc(Br)c(OCC(=O)C(C)(C)C)cc12 | -9.2 | -14.9 | -2.86 | 90.9% | 1.84 | 3.84
COc1cc2c(cc1NC(C)=O)CCCC2 | -5.3 | -0.3 | -4.13 | 100% | 1.28 | 1.23
CCOC(=O)N1CCN(C(=O)c2oc3ccc(S(=O)(=O)N4CC(C)CC(C)C4)cc3c2C)CC1 (stereo not drawn) | -2.93 | 2.18 | -6.37 | 42.5% | 1.43 | 4.64
COCCOC(=O)c1c(C)oc2ccc(OC(=O)c3cccs3)cc12 | -11.1 | -17 | 1.16 | 104% | 2.33 | 6.79
